How the values were obtained:
SU-DHL-5 = experiment: Antiproliferative activity against human SU-DHL-5 cells assessed as cell viability at 10 uM by CellTiter-Glo luminescent cell viability assay (reference value: 100%); format: functional; conditions: read-out: Activity
MOLT-4 = experiment: Antiproliferative activity against human MOLT-4 cells assessed as cell viability at 20 uM by CellTiter-Glo luminescent cell viability assay (reference value: 100%); format: functional; conditions: read-out: Activity
[1] = biological target: PI3-kinase p110-alpha/p85-alpha (Homo sapiens, UniProt P42336); experiment: Inhibition of recombinant human full length N-terminal His-tagged p110alpha/p85alpha expressed in baculovirus expression system measured after 60 mins in presence of ATP by ATP-competitive binding assay
Chain of PI3-kinase p110-alpha/p85-alpha (P27986 whole entry): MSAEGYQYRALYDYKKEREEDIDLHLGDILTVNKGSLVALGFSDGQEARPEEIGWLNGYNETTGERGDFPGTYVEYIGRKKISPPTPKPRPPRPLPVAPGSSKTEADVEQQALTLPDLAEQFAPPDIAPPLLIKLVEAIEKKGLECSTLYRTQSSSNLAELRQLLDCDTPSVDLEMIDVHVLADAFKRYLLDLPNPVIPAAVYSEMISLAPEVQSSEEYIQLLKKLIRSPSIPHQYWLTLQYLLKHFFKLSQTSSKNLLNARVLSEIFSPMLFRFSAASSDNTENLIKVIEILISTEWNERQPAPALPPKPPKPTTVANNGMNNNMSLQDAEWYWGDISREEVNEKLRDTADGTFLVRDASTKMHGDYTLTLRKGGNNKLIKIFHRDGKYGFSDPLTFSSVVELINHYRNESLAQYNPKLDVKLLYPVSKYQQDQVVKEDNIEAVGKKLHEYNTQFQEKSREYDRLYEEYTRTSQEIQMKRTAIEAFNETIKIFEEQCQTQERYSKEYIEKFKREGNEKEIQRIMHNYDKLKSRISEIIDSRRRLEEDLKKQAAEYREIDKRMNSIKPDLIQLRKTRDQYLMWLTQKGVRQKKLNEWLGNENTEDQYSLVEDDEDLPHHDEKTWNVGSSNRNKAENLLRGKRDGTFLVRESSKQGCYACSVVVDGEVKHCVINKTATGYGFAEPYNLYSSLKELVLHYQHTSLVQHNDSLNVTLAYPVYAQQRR
Chain of PI3-kinase p110-alpha/p85-alpha (P42336 whole entry): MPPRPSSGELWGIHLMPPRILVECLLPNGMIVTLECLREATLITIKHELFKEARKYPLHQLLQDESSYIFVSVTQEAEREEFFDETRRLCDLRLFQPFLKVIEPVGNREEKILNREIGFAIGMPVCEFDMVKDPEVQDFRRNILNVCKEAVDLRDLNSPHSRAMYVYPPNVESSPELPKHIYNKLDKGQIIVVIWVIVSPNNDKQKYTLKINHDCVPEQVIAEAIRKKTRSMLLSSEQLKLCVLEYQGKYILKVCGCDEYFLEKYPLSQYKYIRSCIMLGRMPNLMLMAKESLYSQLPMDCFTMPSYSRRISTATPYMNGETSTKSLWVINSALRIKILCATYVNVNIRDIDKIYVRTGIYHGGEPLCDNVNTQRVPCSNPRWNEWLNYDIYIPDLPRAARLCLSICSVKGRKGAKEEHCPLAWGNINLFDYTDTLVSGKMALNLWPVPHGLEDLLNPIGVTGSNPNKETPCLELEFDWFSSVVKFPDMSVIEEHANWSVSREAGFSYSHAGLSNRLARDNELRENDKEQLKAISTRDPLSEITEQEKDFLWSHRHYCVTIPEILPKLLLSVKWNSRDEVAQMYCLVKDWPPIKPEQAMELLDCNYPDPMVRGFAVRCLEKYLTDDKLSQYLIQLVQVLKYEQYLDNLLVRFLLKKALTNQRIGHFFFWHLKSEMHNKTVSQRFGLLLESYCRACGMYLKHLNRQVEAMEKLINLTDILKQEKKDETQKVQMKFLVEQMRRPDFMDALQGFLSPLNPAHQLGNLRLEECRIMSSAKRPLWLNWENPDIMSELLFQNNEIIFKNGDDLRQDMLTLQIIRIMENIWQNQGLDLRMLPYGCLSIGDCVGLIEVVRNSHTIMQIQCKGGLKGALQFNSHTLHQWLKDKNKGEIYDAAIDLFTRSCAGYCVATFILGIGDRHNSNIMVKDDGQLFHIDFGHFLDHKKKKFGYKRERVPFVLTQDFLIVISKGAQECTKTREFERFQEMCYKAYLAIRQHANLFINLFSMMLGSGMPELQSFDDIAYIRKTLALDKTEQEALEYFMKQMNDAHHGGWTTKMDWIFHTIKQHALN
Method in brief: (§1)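 SelectScreen ATP-competitive assay using 10-point titration with 1 μM top final compound concentration. Kinase, substrate and ATP mixed in 30 mM HEPES buffer and reacted 60 min. IC50 taken as the mean of three independent experiments.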

[2] = biological target: Phosphatidylinositol 4,5-bisphosphate 3-kinase catalytic subunit beta isoform (Homo sapiens, UniProt P42338); experiment: Inhibition of recombinant human full length His-tagged p110beta expressed in baculovirus expression system measured after 60 mins in presence of ATP by ATP-competitive binding assay; method in brief: as §1
Chain of Phosphatidylinositol 4,5-bisphosphate 3-kinase catalytic subunit beta isoform (P42338 whole entry, canonical isoform): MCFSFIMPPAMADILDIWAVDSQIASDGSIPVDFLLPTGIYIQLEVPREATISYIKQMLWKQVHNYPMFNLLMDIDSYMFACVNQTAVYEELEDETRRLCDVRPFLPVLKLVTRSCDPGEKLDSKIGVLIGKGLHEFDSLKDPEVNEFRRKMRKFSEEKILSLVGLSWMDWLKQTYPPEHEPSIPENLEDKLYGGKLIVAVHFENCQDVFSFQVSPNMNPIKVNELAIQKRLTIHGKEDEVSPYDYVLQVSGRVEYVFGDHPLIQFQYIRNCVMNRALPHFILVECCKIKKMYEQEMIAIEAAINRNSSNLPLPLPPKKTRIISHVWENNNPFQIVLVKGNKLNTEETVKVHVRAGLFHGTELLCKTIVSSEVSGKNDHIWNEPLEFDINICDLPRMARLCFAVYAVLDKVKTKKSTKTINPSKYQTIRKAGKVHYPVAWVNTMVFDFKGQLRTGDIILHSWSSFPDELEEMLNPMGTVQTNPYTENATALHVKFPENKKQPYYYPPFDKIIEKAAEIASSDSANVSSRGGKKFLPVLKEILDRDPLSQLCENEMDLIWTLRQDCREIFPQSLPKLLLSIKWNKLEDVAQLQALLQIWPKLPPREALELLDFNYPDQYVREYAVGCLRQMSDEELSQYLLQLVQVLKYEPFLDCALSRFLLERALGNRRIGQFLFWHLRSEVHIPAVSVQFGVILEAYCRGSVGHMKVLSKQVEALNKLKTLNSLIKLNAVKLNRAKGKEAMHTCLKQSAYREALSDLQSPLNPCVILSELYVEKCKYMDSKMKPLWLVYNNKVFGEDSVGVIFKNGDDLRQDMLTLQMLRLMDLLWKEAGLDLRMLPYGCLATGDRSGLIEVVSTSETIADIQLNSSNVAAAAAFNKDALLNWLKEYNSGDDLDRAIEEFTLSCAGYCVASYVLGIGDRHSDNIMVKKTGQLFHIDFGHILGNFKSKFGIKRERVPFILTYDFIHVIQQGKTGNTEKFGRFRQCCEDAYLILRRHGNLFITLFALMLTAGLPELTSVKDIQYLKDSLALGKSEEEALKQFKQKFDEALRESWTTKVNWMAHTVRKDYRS

[3] = biological target: Phosphatidylinositol 4,5-bisphosphate 3-kinase catalytic subunit gamma isoform (Homo sapiens, UniProt P48736); experiment: Inhibition of recombinant human full length His-tagged p110gamma expressed in baculovirus expression system measured after 60 mins in presence of ATP by ATP-competitive binding assay; method in brief: as §1
Chain of Phosphatidylinositol 4,5-bisphosphate 3-kinase catalytic subunit gamma isoform (P48736 whole entry, canonical isoform): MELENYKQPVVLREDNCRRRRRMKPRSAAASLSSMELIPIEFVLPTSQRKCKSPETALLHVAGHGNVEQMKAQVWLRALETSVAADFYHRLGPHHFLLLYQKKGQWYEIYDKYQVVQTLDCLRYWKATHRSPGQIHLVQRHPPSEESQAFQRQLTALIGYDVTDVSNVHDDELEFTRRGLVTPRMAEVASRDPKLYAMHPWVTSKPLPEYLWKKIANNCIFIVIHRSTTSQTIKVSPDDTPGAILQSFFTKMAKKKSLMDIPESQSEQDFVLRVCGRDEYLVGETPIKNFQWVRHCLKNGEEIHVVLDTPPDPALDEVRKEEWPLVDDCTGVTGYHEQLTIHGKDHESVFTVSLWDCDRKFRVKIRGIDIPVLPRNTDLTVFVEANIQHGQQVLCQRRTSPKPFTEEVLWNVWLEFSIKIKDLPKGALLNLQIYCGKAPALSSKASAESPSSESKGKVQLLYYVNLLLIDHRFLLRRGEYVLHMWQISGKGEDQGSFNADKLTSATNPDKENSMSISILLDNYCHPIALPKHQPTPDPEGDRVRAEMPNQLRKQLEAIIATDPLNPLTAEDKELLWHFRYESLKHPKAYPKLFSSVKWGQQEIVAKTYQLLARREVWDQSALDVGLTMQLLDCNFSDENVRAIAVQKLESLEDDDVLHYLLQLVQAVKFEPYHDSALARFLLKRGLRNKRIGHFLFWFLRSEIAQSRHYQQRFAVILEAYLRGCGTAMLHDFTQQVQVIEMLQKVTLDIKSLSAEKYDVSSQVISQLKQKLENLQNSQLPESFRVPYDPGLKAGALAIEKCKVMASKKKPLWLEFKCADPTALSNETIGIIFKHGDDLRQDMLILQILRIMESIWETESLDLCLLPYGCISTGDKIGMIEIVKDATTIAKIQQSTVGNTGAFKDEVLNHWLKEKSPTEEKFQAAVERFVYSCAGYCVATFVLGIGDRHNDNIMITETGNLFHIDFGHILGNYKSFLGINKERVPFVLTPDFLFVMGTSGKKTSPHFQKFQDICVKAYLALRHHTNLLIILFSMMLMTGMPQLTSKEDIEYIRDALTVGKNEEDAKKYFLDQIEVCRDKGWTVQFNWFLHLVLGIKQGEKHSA

[4] = biological target: PI3-kinase p110-delta/p85-alpha (Homo sapiens, UniProt O00329); experiment: Inhibition of recombinant human full length His-tagged p110delta/p85alpha expressed in baculovirus expression system measured after 60 mins in presence of ATP by ATP-competitive binding assay; method in brief: as §1
Chain of PI3-kinase p110-delta/p85-alpha (P27986 whole entry): as the sequence (P27986 whole entry) above
Chain of PI3-kinase p110-delta/p85-alpha (O00329 whole entry): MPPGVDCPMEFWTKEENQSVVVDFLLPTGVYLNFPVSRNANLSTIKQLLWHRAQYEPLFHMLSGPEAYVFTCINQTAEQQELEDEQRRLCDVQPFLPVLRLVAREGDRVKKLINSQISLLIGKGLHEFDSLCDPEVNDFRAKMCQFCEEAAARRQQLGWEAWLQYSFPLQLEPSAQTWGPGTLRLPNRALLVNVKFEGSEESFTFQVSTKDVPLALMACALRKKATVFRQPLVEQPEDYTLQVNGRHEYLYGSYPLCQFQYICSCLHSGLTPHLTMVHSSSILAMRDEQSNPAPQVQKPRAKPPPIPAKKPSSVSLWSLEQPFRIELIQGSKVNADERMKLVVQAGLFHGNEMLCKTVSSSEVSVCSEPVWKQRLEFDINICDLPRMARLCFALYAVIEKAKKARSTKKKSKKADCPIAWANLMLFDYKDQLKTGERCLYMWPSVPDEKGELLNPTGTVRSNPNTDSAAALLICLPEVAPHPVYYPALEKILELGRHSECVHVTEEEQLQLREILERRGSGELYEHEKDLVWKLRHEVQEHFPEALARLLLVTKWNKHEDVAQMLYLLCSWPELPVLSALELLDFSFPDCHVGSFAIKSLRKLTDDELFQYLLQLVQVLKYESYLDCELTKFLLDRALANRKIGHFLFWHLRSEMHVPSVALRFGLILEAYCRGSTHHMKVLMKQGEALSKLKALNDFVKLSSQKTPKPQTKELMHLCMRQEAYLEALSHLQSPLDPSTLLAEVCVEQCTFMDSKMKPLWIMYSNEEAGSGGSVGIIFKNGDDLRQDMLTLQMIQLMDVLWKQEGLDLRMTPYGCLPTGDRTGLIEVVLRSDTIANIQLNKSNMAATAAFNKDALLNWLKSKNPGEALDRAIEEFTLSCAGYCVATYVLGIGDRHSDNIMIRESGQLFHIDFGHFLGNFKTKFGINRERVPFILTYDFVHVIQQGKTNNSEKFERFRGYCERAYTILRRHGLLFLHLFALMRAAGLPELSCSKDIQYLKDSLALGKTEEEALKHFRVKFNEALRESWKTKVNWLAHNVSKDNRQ

Homo sapiens = species on record: Homo sapiens; experiment: Selectivity ratio of IC50 for recombinant human full length His-tagged p110gamma expressed in baculovirus expression system to IC50 for recombinant human full length His-tagged p110delta/p85alpha expressed in baculovirus expression system

| SMILES | IC50 [1] | IC50 [2] | IC50 [3] | IC50 [4] | Ratio IC50 (Homo sapiens) | viability at 10 µM (SU-DHL-5) | viability at 20 µM (MOLT-4) |
| --- | --- | --- | --- | --- | --- | --- | --- |
| O=c1c2c(F)cccc2nc([C@@H](Nc2ncnc3nc[nH]c23)C2CCC2)n1-c1ccccc1 | 879 nM | 854 nM | 155 nM | 2.05 nM | 75.6 | 43% | 76.5% |
| CC[C@H](Nc1ncnc2nc[nH]c12)c1nc2cccc(N)c2c(=O)n1-c1ccccc1 | 475 nM | 287 nM | 24.7 nM | 1.3 nM | 19 | 45.8% | 83.6% |
| O=c1c2c(Cl)cccc2nc([C@@H](Nc2ncnc3nc[nH]c23)C2CCC2)n1-c1ccccc1 | 490 nM | 470 nM | 63.8 nM | 1.7 nM | 37.5 | 52.8% | 54.7% |
| C[C@H](Nc1ncnc2nc[nH]c12)c1nc2cccc(F)c2c(=O)n1-c1ccccc1 | 152 nM | 145 nM | 15.3 nM | 0.5 nM | 30.6 | 46.1% | 63.7% |
| CC(C)[C@H](Nc1ncnc2nc[nH]c12)c1nc2cccc(F)c2c(=O)n1-c1ccccc1 | 878 nM | 1670 nM | 313 nM | 1.82 nM | 172 | 63.4% | 86.2% |
| C[C@H](Nc1ncnc2nc[nH]c12)c1nc2cccc(N)c2c(=O)n1-c1ccccc1 | 127 nM | 250 nM | 7.5 nM | 0.4 nM | 18.8 | 36.9% | 80.9% |

Now from value to compound, other results behind:

| IC50 [1] | IC50 [2] | IC50 [3] | IC50 [4] | Ratio IC50 (Homo sapiens) | SMILES | viability at 10 µM (SU-DHL-5) | viability at 20 µM (MOLT-4) |
| --- | --- | --- | --- | --- | --- | --- | --- |
| 369 nM | 562 nM | 24.7 nM | 1.07 nM | 23.1 | Nc1cccc2nc([C@@H](Nc3ncnc4nc[nH]c34)C3CC3)n(-c3ccccc3)c(=O)c12 | 23.5% | 65.8% |
| 326 nM | > 1000 nM | 56.3 nM | 3.23 nM | 17.4 | CCC[C@H](Nc1ncnc2nc[nH]c12)c1nc2cccc(C(F)(F)F)c2c(=O)n1-c1ccccc1 | 36.4% | 52.2% |
| 301 nM | 129 nM | 18.3 nM | 0.5 nM | 36.6 | CCC[C@H](Nc1ncnc2nc[nH]c12)c1nc2cccc(Cl)c2c(=O)n1-c1ccccc1 | 29.3% | 24.7% |
| 385 nM | 440 nM | 72.2 nM | 1.08 nM | 66.8 | CCC[C@H](Nc1ncnc2nc[nH]c12)c1nc2cccc(F)c2c(=O)n1-c1ccccc1 | 34.4% | 60.7% |
| 205 nM | 87.6 nM | 10.4 nM | 0.6 nM | 17.3 | O=c1c2c(Cl)cccc2nc([C@@H](Nc2ncnc3nc[nH]c23)C2CC2)n1-c1ccccc1 | 36.7% | 56.5% |
| 356 nM | 1040 nM | 62.5 nM | 0.5 nM | 125 | CC(C)[C@H](Nc1ncnc2nc[nH]c12)c1nc2cccc(Cl)c2c(=O)n1-c1ccccc1 | 29.7% | 56.4% |
| 295 nM | 200 nM | 29.2 nM | 1.09 nM | 26.8 | O=c1c2cc(F)ccc2nc([C@@H](Nc2ncnc3nc[nH]c23)C2CC2)n1-c1ccccc1 | 24.4% | 68.1% |
